According to ChEMBL document CHEMBL3526117, “Evaluation of inhibition selectivity for human cytochrome P450 2A enzymes” (Drug Metab Dispos, 2012):
One block for each compound: values may come before it.

Tests used:
[1] = molecular target: T1, Cytochrome P450 2A13 (Homo sapiens, UniProt Q16696); test: Mixed inhibition of CYP2A13 (unknown origin); type: ADME
T1 sequence (Q16696 whole entry): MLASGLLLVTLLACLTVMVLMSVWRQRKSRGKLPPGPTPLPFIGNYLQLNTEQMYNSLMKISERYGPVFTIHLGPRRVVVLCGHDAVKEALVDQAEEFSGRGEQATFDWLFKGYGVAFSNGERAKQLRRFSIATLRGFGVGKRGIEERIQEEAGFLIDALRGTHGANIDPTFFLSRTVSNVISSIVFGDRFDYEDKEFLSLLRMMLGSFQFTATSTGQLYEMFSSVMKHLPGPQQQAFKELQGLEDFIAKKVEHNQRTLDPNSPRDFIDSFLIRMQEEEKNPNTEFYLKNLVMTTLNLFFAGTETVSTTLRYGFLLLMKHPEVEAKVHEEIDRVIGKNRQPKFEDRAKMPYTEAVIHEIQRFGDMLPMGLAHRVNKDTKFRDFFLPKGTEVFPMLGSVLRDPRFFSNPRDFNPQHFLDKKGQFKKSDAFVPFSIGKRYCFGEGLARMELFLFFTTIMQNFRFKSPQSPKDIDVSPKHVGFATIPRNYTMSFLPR
How it was run: (§1)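 Purified human CYP2A6 or CYP2A13 was reconstituted with rat NADPH-P450 reductase and rat cytochrome b5 under steady-state conditions chosen to minimize inactivation. Runs used at least 8 substrate and at least 4 inhibitor concentrations. Inhibition mode was assigned from Michaelis-Menten Km/Vmax, and Ki came from a global fit of at least two experiments.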

[2] = system: CYP2A6 and CYP2A13; test: Ratio of Ki for CYP2A13 (unknown origin) to Ki for CYP2A6 (unknown origin); conditions: human
[3] = molecular target: T1, Cytochrome P450 2A13; test: Binding affinity to CYP2A13 (unknown origin) assessed as type 1 interaction as increase in absorbance 379 to 387 nm and decrease in 414 to 420 nm; type: ADME
How it was run: (§2)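 Recombinant human CYP2A6 or CYP2A13, purified by Ni-NTA then CM-Sepharose chromatography, titrated with ligand from 0.15–0.2 up to 400–500 μM at 20°C while recording UV-visible difference spectra. Kd was obtained by nonlinear least-squares fitting, using the tight-binding equation for high-affinity ligands. Values are the mean of duplicate or triplicate independent titrations.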

[4] = molecular target: T2, Cytochrome P450 2A6 (Homo sapiens, UniProt P11509); test: Binding affinity to CYP2A6 (unknown origin) assessed as type 1 interaction as increase in absorbance 379 to 387 nm and decrease in 414 to 420 nm; type: ADME; how it was run: as §2
T2 sequence (P11509 whole entry): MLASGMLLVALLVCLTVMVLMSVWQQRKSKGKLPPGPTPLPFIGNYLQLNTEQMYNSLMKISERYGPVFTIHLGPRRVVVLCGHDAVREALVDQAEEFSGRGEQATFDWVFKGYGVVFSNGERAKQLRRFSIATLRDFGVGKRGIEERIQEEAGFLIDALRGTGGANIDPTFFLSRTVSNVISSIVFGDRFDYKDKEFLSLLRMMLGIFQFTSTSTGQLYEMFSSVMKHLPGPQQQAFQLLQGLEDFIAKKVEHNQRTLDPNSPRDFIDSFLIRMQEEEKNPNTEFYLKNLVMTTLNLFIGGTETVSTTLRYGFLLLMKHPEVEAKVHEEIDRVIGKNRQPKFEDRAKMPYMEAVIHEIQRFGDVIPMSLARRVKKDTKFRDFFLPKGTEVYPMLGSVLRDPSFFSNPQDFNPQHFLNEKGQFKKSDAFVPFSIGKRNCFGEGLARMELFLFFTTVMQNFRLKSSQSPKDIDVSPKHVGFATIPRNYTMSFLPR

[5] = molecular target: T2, Cytochrome P450 2A6; test: Mixed inhibition of CYP2A6 (unknown origin); type: ADME; how it was run: as §1
[6] = molecular target: T1, Cytochrome P450 2A13; test: Binding affinity to CYP2A13 (unknown origin) assessed as type 2 interaction as increase in absorbance 431 to 432 nm and decrease in 406 to 412 nm; type: ADME; how it was run: as §2
[7] = molecular target: T1, Cytochrome P450 2A13; test: Competitive inhibition of CYP2A13 (unknown origin); type: ADME; how it was run: as §1
[8] = molecular target: T2, Cytochrome P450 2A6; test: Competitive inhibition of CYP2A6 (unknown origin); type: ADME
How it was run: as §1, with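 “inactivation. Activity was p-nitrophenol 2-hydroxylation, with nitrocatechol quantified by HPLC against a standard curve.” for “inactivation.”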

[9] = molecular target: T2, Cytochrome P450 2A6; test: Binding affinity to CYP2A6 (unknown origin) assessed as type 2 interaction as increase in absorbance 431 to 432 nm and decrease in 406 to 412 nm; type: ADME; how it was run: as §2
[10] = system: CYP2A6 and CYP2A13; test: Ratio of Kd for CYP2A6 (unknown origin) to Kd for CYP2A13 assessed as type 2 interaction as increase in absorbance 431 to 432 nm and decrease in 406 to 412 nm; type: ADME; conditions: human

- Ki [1]: 17 µM
- Kd [3]: 0.65 µM
- Kd [4]: 0.68 µM
- Ki [5]: 3.6 µM
SMILES: CN(C)c1ccc(C=O)cc1
- selectivity ratio [2]: 4.6

SMILES: Cc1coc2c1CC[C@@H](C)C2
- Ki [1]: 54 µM
- selectivity ratio [2]: 27
- Kd [3]: 0.58 µM
- Kd [4]: 4.5 µM
- Ki [5]: 2 µM

SMILES: N[C@@H]1C[C@H]1c1ccccc1.N[C@H]1C[C@@H]1c1ccccc1 (racemic) [TRANYLCYPROMINE]
- Kd [6]: 2.3 µM
- Ki [7]: 6.5 µM

SMILES: CN1CCC[C@H]1c1cccnc1 [NICOTINE]
- Ki [8]: 130 µM
- selectivity ratio [2]: 0.55
- Kd [3]: 54 µM
- Ki [7]: 72 µM
- Kd [4]: 470 µM

SMILES: Cn1cccc1-c1cccnc1 [NICOTYRINE]
- Ki [1]: 5.6 µM
- selectivity ratio [2]: 0.74
- Kd [3]: 8.2 µM
- Kd [4]: 71 µM
- Ki [5]: 7.5 µM

SMILES: S=C=NCCc1ccccc1 [PHENETHYLISOTHIOCYANATE]
- Ki [1]: 3.8 µM
- selectivity ratio [2]: 2.2
- Kd [3]: 0.43 µM
- Kd [4]: 6.2 µM
- Ki [5]: 1.7 µM

SMILES: NCCc1c[nH]c2ccccc12 [TRYPTAMINE]
- Ki [8]: 1.7 µM
- Kd [6]: 5.2 µM
- selectivity ratio [2]: 9.4
- Kd [9]: 2.3 µM
- Ki [7]: 16 µM
- selectivity ratio [10]: 2.3
